# Calls of active or inactive are those of the source. The calls are words filed in the database; no cut-off is given here.
# Tests used:
# [1] = Distribution coefficient, log D of the compound at pH 7.4; conditions: octanol/water
# [2] = biological target: T1, Interferon alpha/beta receptor 1 (Homo sapiens) (UniProt P17181); experiment: Inhibition of IFNAR in human Daudi cells assessed as reduction of IFN-induced STAT1 phosphorylation at 200 uM after 15 mins by Western blotting; assay type: cell-based
# T1 sequence (whole entry): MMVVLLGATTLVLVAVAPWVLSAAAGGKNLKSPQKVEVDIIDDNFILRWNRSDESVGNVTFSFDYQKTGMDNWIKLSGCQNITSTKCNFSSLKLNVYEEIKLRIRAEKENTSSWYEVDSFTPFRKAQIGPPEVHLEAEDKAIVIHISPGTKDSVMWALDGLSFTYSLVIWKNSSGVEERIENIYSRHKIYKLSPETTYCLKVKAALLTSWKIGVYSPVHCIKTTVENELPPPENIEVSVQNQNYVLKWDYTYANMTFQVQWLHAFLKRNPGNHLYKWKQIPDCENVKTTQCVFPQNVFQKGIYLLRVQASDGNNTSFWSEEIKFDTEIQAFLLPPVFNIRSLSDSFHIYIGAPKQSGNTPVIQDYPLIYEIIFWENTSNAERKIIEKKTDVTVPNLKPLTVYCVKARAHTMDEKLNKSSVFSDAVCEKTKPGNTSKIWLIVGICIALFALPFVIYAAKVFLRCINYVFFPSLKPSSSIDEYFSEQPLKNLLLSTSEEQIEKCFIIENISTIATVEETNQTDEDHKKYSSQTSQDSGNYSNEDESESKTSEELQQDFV
# Outline: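 Daudi cells untreated, given 10 pg IFN alfacon-1 alone, or 10 pg IFN plus 200 µM compound for 15 min. Lysed in phosphorylation lysis buffer with protease and phosphatase inhibitors. Equal protein run on SDS–PAGE and immunoblotted for tyrosine-phosphorylated STAT1. Bands quantitated relative to tubulin. Data representative of duplicate independent experiments.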
# [3] = test system: Daudi; experiment: Cytotoxicity against human Daudi cells assessed as cell viability up to 200 uM after 24 hrs by propidium iodide staining; assay type: cell-based
# Outline: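 Daudi cells (1 × 10⁶) left untreated or exposed to the indicated compound doses for 24 h, washed twice in PBS and resuspended in PBS with 2% FCS. 10⁵ cells stained with propidium iodide for 15 min; dead (PI-positive) cells counted by FACS.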
# [4] = biological target: T1, Interferon alpha/beta receptor 1 (Homo sapiens); experiment: Inhibition of IFNAR in human Daudi cells assessed as reduction of STAT-DNA binding at 200 uM by EMSA; assay type: cell-based
# Outline: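 Daudi cells untreated, given 100 pg IFN alfacon-1, or IFN plus the indicated compound doses for 15 min. Protein–DNA complexes resolved by native PAGE (EMSA).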
# [5] = biological target: T1, Interferon alpha/beta receptor 1 (Homo sapiens); experiment: Inhibition of IFNAR in human Daudi cell nuclear extracts assessed as reduction of IFN-induced STAT1 phosphorylation at 200 uM after 15 mins by Western blotting
# Outline: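 Daudi cells untreated, given 10 pg IFN alfacon-1 alone, or 10 pg IFN plus 200 µM compound for 15 min. Nuclear extracts immunoblotted for tyrosine-phosphorylated STAT1. Band intensities quantitated relative to tubulin as loading control.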
# [6] = Solubility of the compound; assay type: physicochemical
logD [1],inhibition [2],inhibition [4],inhibition [5],solubility [6],SMILES,Activity [3]
-0.3,inactive,–,–,–,COc1ccccc1NS(=O)(=O)c1cc(C(=O)N2CCN(Cc3ccc4c(c3)OCO4)CC2)ccc1Cl,–
8.9,Active,Active,Active,–,O=C(O)CCCCCN1C(=O)/C(=C/c2c(N3CCCc4ccccc43)nc3ccccn3c2=O)SC1=S (mixture of isomers),Toxic
-0.8,inactive,–,–,–,O=C(c1cccc(S(=O)(=O)Nc2ccc(Cl)cc2)c1)N1NC2=C(CCC/C2=C\c2ccco2)C1c1ccco1 (mixture of isomers),–
0.2,inactive,–,–,–,COc1ccccc1NS(=O)(=O)c1ccc2oc(=S)n(CN3CCN(c4ccc(F)cc4)CC3)c2c1,–
5.8,inactive,–,–,–,CCOc1ccccc1/C=N/NC(=O)CSc1nc2ccccc2c(=O)n1-c1ccccc1C (mixture of isomers),–
2.4,inactive,–,–,–,O=C(c1cc(S(=O)(=O)Nc2cccc(Cl)c2)c(Cl)cc1Cl)N1CCN(Cc2ccc3c(c2)OCO3)CC1,–
-0.1,inactive,–,–,–,O=C(c1cc(S(=O)(=O)Nc2cccc(C(F)(F)F)c2)ccc1Cl)N1CCN(Cc2ccc3c(c2)OCO3)CC1,–
–,Active,Active,Active,–,O=C(c1ccc(NS(=O)(=O)c2cc(Cl)sc2Cl)cc1)N1CCN(Cc2ccc3c(c2)OCO3)CC1,–
-0.1,inactive,–,–,–,CCOC(=O)c1nn(-c2ccc(C)cc2)c(C)c1C(=O)C1=NOC2C(=O)N(c3ccccc3C)C(=O)C12 (stereo not given),–
0.01,inactive,–,–,–,O=C(c1cc(S(=O)(=O)Nc2ccccc2F)c(Cl)cc1Cl)N1CCN(Cc2ccc3c(c2)OCO3)CC1,–
4.7,Active,Active,Active,soluble,Cc1ccc(-n2c(SCC(=O)N/N=C/c3ccccc3OCC(=O)O)nc3ccccc3c2=O)cc1 (mixture of isomers),Non-toxic

# — ChEMBL document CHEMBL3102792, “Small molecule mimetics of an interferon-α receptor interacting domain” (Bioorg Med Chem, 2014)
